Source: ChEMBL document CHEMBL2086221, “Armeniaspiroles, a new class of antibacterials: Antibacterial activities and total synthesis of 5-chloro-Armeniaspirole A” (Bioorg Med Chem Lett, 2012)
Converted amounts (≈) assume the structure as drawn. The source made the active and inactive calls. The rule behind the calls is not given here.

What was measured:
[1] = tested on: Streptococcus pneumoniae; experiment: Antibacterial activity against penicillin-resistant Streptococcus pneumoniae DSM 11865; type: functional; conditions: Streptococcus pneumoniae, DSM 11865
[2] = tested on: Staphylococcus aureus; experiment: Antibacterial activity against methicillin-resistant Staphylococcus aureus ATCC 33592; type: functional; conditions: Staphylococcus aureus, ATCC 33592
[3] = tested on: Enterococcus faecium; experiment: Antibacterial activity against vancomycin-resistant Enterococcus faecium DSM 17050; type: functional; conditions: Enterococcus faecium, DSM 17050
[4] = tested on: Escherichia coli; experiment: Antibacterial activity against Escherichia coli ATCC 35218 expressing LacR; type: functional
[5] = tested on: Pseudomonas aeruginosa; experiment: Antibacterial activity against Pseudomonas aeruginosa ATCC 27853; type: functional
[6] = Solubility of the compound in PBS buffer at pH 7.4; type: physicochemical
[7] = Chemical stability of the compound in PBS buffer up to 24 hrs at pH 7.4; type: physicochemical; conditions: pH 7.4, 24 h
[8] = Drug degradation in PBS buffer over 24 hrs in presence of GSH; type: physicochemical; conditions: PBS buffer with GSH; read-out: Drug degradation
Method in brief: (§1)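 Parent compound incubated in PBS buffer with 10 mM GSH or 10 mM i-BuNH2 for 24 h; read-out is the decrease in parent compound concentration over that period.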

[9] = Drug degradation in PBS buffer over 24 hrs in presence of i-BuNH2; type: physicochemical; conditions: PBS buffer with i-BuNH2; read-out: Drug degradation; method in brief: as §1
[10] = tested on: Staphylococcus aureus; experiment: Antibacterial activity against methicillin-resistant Staphylococcus aureus ATCC 33592 at >1 ug/mL after 48 hrs; type: functional, organism-based
[11] = tested on: Streptococcus pneumoniae; experiment: Antibacterial activity against penicillin-resistant Streptococcus pneumoniae DSM 11865 at >1 ug/mL after 48 hrs; type: functional, organism-based
[12] = tested on: Enterococcus faecium; experiment: Antibacterial activity against vancomycin-resistant Enterococcus faecium DSM 17050 at >1 ug/mL after 48 hrs; type: functional, organism-based
[13] = tested on: Escherichia coli; experiment: Antibacterial activity against Escherichia coli ATCC 35218 expressing LacR at >1 ug/mL after 48 hrs; type: functional, organism-based
[14] = tested on: Pseudomonas aeruginosa; experiment: Antibacterial activity against Pseudomonas aeruginosa ATCC 27853 at >1 ug/mL after 48 hrs; type: functional, organism-based
[15] = molecular target: Cytochrome P450 3A4 (Homo sapiens, UniProt P08684); experiment: Inhibition of CYP3A4; type: ADME
Chain of Cytochrome P450 3A4 (P08684 whole entry): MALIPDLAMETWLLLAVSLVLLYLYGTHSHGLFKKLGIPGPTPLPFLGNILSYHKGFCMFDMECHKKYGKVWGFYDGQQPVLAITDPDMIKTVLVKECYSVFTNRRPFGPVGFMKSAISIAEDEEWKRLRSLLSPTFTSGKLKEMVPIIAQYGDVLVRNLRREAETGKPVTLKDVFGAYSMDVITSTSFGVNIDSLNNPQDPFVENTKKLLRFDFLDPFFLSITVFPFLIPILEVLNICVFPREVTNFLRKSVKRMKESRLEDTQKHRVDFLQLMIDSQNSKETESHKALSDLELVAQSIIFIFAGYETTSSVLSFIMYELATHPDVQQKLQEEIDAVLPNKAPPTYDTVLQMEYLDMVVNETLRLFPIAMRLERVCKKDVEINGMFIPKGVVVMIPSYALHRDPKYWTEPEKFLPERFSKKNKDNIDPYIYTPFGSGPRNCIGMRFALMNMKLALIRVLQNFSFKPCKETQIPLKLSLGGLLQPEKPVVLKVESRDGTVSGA

[16] = molecular target: Cytochrome P450 2D6 (Homo sapiens, UniProt P10635); experiment: Inhibition of CYP2D6; type: ADME
Chain of Cytochrome P450 2D6 (P10635 whole entry): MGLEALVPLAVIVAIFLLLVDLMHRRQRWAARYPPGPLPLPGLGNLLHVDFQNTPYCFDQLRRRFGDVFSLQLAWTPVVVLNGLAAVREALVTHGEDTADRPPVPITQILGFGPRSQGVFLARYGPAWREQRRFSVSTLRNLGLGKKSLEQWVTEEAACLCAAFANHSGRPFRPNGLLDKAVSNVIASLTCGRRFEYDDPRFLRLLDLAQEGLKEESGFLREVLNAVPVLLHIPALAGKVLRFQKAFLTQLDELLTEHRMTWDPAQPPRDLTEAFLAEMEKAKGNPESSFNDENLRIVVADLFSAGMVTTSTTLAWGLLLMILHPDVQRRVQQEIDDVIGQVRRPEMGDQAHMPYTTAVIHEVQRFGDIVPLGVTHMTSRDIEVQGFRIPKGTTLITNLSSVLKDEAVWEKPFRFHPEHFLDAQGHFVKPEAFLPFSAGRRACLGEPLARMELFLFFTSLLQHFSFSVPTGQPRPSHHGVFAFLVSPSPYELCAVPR

[17] = molecular target: hERG (KCNH2) (Homo sapiens, UniProt Q12809); experiment: Inhibition of human ERG at 10 uM
Chain of hERG (KCNH2) (Q12809 whole entry): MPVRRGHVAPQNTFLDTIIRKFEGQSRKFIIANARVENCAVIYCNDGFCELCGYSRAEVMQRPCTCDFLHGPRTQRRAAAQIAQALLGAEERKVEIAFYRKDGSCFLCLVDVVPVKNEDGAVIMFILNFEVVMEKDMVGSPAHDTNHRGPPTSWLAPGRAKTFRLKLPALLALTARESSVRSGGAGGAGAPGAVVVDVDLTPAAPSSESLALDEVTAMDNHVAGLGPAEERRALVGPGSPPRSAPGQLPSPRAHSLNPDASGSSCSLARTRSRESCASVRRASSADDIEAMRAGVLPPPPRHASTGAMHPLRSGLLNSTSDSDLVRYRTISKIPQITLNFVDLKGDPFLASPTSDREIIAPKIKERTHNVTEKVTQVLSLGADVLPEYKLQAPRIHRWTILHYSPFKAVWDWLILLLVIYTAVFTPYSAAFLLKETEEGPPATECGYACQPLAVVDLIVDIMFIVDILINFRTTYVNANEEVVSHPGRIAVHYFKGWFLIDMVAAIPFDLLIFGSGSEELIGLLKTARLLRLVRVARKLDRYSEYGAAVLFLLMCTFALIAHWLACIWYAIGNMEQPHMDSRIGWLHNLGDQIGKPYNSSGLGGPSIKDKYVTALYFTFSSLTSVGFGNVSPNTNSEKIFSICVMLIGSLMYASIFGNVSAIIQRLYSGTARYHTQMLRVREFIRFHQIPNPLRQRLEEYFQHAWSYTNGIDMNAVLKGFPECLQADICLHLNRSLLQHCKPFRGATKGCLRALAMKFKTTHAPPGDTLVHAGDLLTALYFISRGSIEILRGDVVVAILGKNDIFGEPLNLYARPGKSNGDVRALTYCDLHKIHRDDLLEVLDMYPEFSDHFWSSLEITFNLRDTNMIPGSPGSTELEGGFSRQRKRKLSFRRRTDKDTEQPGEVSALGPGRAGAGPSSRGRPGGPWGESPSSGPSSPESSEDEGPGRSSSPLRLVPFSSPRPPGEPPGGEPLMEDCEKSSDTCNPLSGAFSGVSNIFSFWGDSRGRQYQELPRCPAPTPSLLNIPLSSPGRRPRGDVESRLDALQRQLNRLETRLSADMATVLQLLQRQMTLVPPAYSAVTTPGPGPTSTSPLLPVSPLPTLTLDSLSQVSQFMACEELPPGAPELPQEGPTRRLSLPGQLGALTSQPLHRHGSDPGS

[18] = Clearance in Swiss mouse at 7.5 mg/kg, iv; type: ADME, organism-based; design: dose 7.5 mg/kg, route intravenous; conditions: in vivo
Method in brief: (§2)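 Male Swiss mice dosed 7.5 mg/kg iv; plasma pharmacokinetics gave clearance, steady-state volume of distribution, Cmax and plasma half-life.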

[19] = Volume of distribution at steady state in Swiss mouse at 7.5 mg/kg, iv; type: ADME, organism-based; design: dose 7.5 mg/kg, route intravenous; conditions: in vivo, read-out: Vdss; method in brief: as §2
[20] = Cmax in Swiss mouse at 7.5 mg/kg, iv; type: ADME, organism-based; design: dose 7.5 mg/kg, route intravenous; conditions: in vivo; method in brief: as §2
[21] = Half life in Swiss mouse plasma at 7.5 mg/kg, iv; type: ADME, organism-based; design: dose 7.5 mg/kg, route intravenous; method in brief: as §2
[22] = tested on: Staphylococcus aureus; experiment: Antibacterial activity against methicillin-resistant Staphylococcus aureus ATCC 33592 infected in mouse assessed as host survival at 20 mg/kg/day, sc relative to control; type: functional; conditions: ATCC 33592, sc, route subcutaneous
Method in brief: (§3)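 Mice with MRSA ATCC33592 septicemia were dosed sc at 20, 40 or 80 mg/kg/d in 5% ethanol/5% Solutol/Tris-NaCl buffer pH 9. Survival was scored in six animals per group, and log reduction of blood bacteremia in five animals per group. Results are given as mean ± sem against the vehicle-treated group (P < 0.05 or P < 0.001).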

[23] = tested on: Staphylococcus aureus; experiment: Antibacterial activity against methicillin-resistant Staphylococcus aureus ATCC 33592 infected in mouse assessed as host survival at 40 mg/kg/day, sc relative to control; type: functional; conditions: ATCC 33592, sc, route subcutaneous; method in brief: as §3
[24] = tested on: Staphylococcus aureus; experiment: Antibacterial activity against methicillin-resistant Staphylococcus aureus ATCC 33592 infected in mouse assessed as host survival at 80 mg/kg/day, sc relative to control; type: functional; conditions: ATCC 33592, sc, route subcutaneous; method in brief: as §3
[25] = tested on: Staphylococcus aureus; experiment: Antibacterial activity against methicillin-resistant Staphylococcus aureus ATCC 33592 infected in mouse assessed as host survival at 3 mg/kg/day, iv relative to control; type: functional
[26] = tested on: Staphylococcus aureus; experiment: Antibacterial activity against methicillin-resistant Staphylococcus aureus ATCC 33592 infected in mouse assessed as host survival at 10 mg/kg/day, iv relative to control; type: functional
[27] = tested on: Staphylococcus aureus; experiment: Antibacterial activity against methicillin-resistant Staphylococcus aureus ATCC 33592 infected in mouse assessed as host survival at 15 mg/kg/day, iv relative to control; type: functional
[28] = tested on: Staphylococcus aureus; experiment: Antibacterial activity against methicillin-resistant Staphylococcus aureus ATCC 33592 infected in mouse assessed as log reduction in bacteremia at 20 mg/kg/day, sc relative to control; type: functional; conditions: route subcutaneous; method in brief: as §3
[29] = tested on: Staphylococcus aureus; experiment: Antibacterial activity against methicillin-resistant Staphylococcus aureus ATCC 33592 infected in mouse assessed as log reduction in bacteremia at 40 mg/kg/day, sc relative to control; type: functional; conditions: route subcutaneous; method in brief: as §3
[30] = tested on: Staphylococcus aureus; experiment: Antibacterial activity against methicillin-resistant Staphylococcus aureus ATCC 33592 infected in mouse assessed as log reduction in bacteremia at 80 mg/kg/day, sc relative to control; type: functional; conditions: route subcutaneous; method in brief: as §3
[31] = tested on: Staphylococcus aureus; experiment: Antibacterial activity against methicillin-resistant Staphylococcus aureus ATCC 33592 infected in mouse assessed as log reduction in bacteremia at 3 mg/kg/day, iv relative to control; type: functional
[32] = tested on: Staphylococcus aureus; experiment: Antibacterial activity against methicillin-resistant Staphylococcus aureus ATCC 33592 infected in mouse assessed as log reduction in bacteremia at 10 mg/kg/day, iv relative to control; type: functional
[33] = tested on: Staphylococcus aureus; experiment: Antibacterial activity against methicillin-resistant Staphylococcus aureus ATCC 33592 infected in mouse assessed as log reduction in bacteremia at 15 mg/kg/day, iv relative to control; type: functional
[34] = tested on: Staphylococcus aureus; experiment: Antibacterial activity against methicillin-resistant Staphylococcus aureus ATCC 33592 infected in iv dosed mouse assessed as increase in host survival; type: functional, organism-based
[35] = tested on: Staphylococcus aureus; experiment: Antibacterial activity against methicillin-resistant Staphylococcus aureus ATCC 33592 infected in iv dosed mouse assessed as decrease in bacteremia; type: functional, organism-based
[36] = tested on: Staphylococcus aureus; experiment: Bacteriostatic activity against methicillin-resistant Staphylococcus aureus ATCC 33592 by time kill study in presence of fetal calf serum; type: functional, organism-based
[37] = tested on: Streptococcus pneumoniae; experiment: Bacteriostatic activity against penicillin-resistant Streptococcus pneumoniae DSM 11865 by time kill study in presence of fetal calf serum; type: functional, organism-based
[38] = tested on: Enterococcus faecium; experiment: Bacteriostatic activity against vancomycin-resistant Enterococcus faecium DSM 17050 by time kill study in presence of fetal calf serum; type: functional, organism-based
[39] = tested on: Escherichia coli; experiment: Bacteriostatic activity against Escherichia coli ATCC 35218 expressing LacR by time kill study in presence of fetal calf serum; type: functional, organism-based
[40] = tested on: Pseudomonas aeruginosa; experiment: Bacteriostatic activity against Pseudomonas aeruginosa ATCC 27853 by time kill study in presence of fetal calf serum; type: functional, organism-based

CCCCCCc1c(O)ccc2c1O[C@]1(C2=O)C(Cl)=C(Cl)C(=O)N1C [ARMENIASPIROLE A]
IC80 [1]: 2.3 µM | IC80 [2]: 0.125 µM | IC80 [3]: 8.2 µM | IC80 [4]: > 30 µM | IC80 [5]: > 30 µM | solubility [6]: 25 µg/mL (≈ 65.1 µM) | Stability [7]: Stable | degraded at 24 h [8]: 30% | degraded at 24 h [9]: < 10% | Activity [10]: Active | Activity [11]: Active | Activity [12]: Active | Activity [13]: Active | Activity [14]: Active | IC50 [15]: > 10 µM | IC50 [16]: > 10 µM | inhibition at 10 µM [17]: < 35% | clearance [18]: 20 mL/min/kg | Vd [19]: 2.4 L/kg | Cmax [20]: 27400 ng/mL | half-life [21]: 3 h | survival at 20 mg/kg/day [22]: 0% | survival at 40 mg/kg/day [23]: 50% | survival at 80 mg/kg/day [24]: 50% | survival at 3 mg/kg/day [25]: 0% | survival at 10 mg/kg/day [26]: 33% | survival at 15 mg/kg/day [27]: 67% | FC [28]: 0.2 | FC [29]: 0.8 | FC [30]: 1.7 | FC [31]: 0.05 | FC [32]: 0.9 | FC [33]: 2.8 | Survival [34]: Dose-dependent effect | Activity [35]: Dose-dependent effect | Activity [36]: inactive | Activity [37]: inactive | Activity [38]: inactive | Activity [39]: inactive | Activity [40]: inactive
